Source: PubChem BioAssay (several laboratories)
CSC inhib: cancer stem cell viability inhibitors, primary screen, luminescence | cancer stem cell-like cells viability | inhibition, % at 7.5 µM | 300,000 tested, 1.1% active | AID 2717, 2010; in the data active means inhibition above about 75%; inconclusive means no clear call, values can overlap the other calls; tested in HMLE shEcad cells
Beta apoptosis: inhibitors of cytokine-induced beta cell apoptosis, primary screen, luminescence; protection from apoptosis, % (test concentration not listed); INS-1E cytokine-induced death, ATP luminescence, 48 h; percent of positive-control rescue, neutral wells zero; 300,000 tested, 0.8% active; AID 435005, 2010;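 active means Every replicate reaches about 75%, or at least half do and their mean reaches it too, limit read from the data; inconclusive means At least half of replicates reach the limit but their mean does not; inactive means Under half of replicates reach the limit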;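 further: 0% = cytokine-treated negative control wells and 100% = positive control rescue; higher means more ATP so stronger rescue from cytokine killing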
UPR XBP1 act: activators of adaptive XBP1 UPR arm, primary screen, cell-based, CHO-XBP1 luciferase reporter, luminescence, uHTS | IRE1-XBP1 UPR activation; percent of tunicamycin response, DMSO as zero | activation, % at 20 µM | 330,000 tested, 0.33% active;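 active means versus positive control, 20 µM dose yields 30% or more activation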;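 further: 100% = tunicamycin at 10 µg/mL and 0% = DMSO only wells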
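Material: CHO-XBP1 cells stably carrying IRE1-XBP1-driven luciferase reporter | Medium: F12 with 10% serum | Compound dosing: 20 µM single concentration, DMSO 1% | Incubation: Overnight seeding at 37 °C, 6 h compound treatment at 37 °C | Detection: Steady-Glo luminescence read | Read-out basis: % activation of reporter signal versus tunicamycin and DMSO controls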
CHOP UPR activ: activators of apoptotic CHOP UPR arm, primary screen, cell-based, CHO-CHOP luciferase reporter, luminescence, uHTS; 330,000 tested, 0.34% active; activation, % at 10 µM; AID 449763, 2010; UPR activation; percent of tunicamycin response over DMSO baseline;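 active means at 10 µM dose, activation of 40% or more, normalized to positive control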;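 further: 100% = tunicamycin at 10 µg/mL and 0% = DMSO alone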
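measured by = luciferase luminescence | assay system = CHO-CHOP cells, stable luciferase reporter of PERK-eIF2a-CHOP signalling | amount = 500 reporter cells seeded per well | timing = 6 h compound exposure at 37 °C after overnight seeding | controls = positive tunicamycin 10 µg/mL, negative DMSO alone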
SKKanGAS inh: S. pyogenes SKKanGAS growth inhibitors in kanamycin, primary screen, streptokinase expression inhibitor project, SKKanGAS strain, BacTiter-Glo luminescence; 6 h; inhibition, % at 7.5 µM; 300,000 tested, 1.3% active;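 active means mean replicate score, as percent of positive control median, at least 50; inconclusive means mean below 50 but one replicate at or above 50; inactive means mean and every replicate below 50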;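 further: strain carries kanamycin resistance gene driven by streptokinase promoter and grows in 40 µg/ml kanamycin; loss of luminescence reflects streptokinase promoter inhibition or plain growth inhibition; 0% = median of DMSO wells and 100% = positive control at its reference dose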
Mdm2 MdmX PPI: inhibitors of human Mdm2-MdmX association, primary screen, cell-based, luminescence, split luciferase, SaOS-2, uHTS; 330,000 tested, 3% active; SaOS-2 split-luciferase Mdm2/MdmX complementation; inhibition, % at 8 µM;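 active means inhibition of at least 50% at 8 µM in the primary screen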
Target sequence (O15151 whole entry, looked up): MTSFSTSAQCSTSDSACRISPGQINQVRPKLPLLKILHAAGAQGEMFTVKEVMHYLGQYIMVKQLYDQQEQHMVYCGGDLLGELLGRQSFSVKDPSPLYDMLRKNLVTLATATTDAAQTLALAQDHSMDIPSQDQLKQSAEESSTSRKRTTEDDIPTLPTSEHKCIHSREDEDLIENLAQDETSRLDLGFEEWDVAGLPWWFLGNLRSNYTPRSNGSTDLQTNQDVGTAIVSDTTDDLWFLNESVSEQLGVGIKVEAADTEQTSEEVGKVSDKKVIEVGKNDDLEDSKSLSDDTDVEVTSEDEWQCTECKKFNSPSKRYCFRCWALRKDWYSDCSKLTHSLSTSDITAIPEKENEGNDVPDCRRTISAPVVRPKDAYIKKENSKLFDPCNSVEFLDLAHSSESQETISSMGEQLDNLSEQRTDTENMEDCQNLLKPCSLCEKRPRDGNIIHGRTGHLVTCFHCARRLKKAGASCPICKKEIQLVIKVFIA
Target sequence (Q00987 whole entry, looked up): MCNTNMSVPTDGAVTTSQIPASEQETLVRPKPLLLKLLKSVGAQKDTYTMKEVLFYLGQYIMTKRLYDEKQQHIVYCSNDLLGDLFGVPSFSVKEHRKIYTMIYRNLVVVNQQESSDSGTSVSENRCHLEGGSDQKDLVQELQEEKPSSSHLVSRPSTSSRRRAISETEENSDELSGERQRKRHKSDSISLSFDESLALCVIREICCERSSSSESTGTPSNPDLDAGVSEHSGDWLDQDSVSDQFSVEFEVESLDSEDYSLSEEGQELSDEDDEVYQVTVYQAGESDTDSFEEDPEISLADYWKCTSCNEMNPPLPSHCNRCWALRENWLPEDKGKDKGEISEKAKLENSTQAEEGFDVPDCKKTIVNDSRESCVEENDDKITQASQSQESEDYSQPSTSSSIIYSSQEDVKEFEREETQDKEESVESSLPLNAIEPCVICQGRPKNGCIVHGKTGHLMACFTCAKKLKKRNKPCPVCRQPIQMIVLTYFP
The depositor's hits bear a star; ? = inconclusive; · = not tested or not shown. In the library only some 4.8% were active in any assay of this set; here they are far more common.

SMILES	CSC inhib	Beta apoptosis	UPR XBP1 act	CHOP UPR activ	SKKanGAS inh	Mdm2 MdmX PPI
O=C(N/N=C/c1cc(Cl)cc([N+](=O)[O-])c1O)NC12CC3CC(CC(C3)C1)C2	82*	28	0	2	50*	30
CCOC(=O)C1=C(O)/C(=C/c2ccc(OCC(=O)O)c(OCC)c2)SC1=Nc1ccc(OC)cc1	-7	-5	-3	1	29	24
Cc1occc1C(=O)N1CCCC(N2CCN(c3cccc(Cl)c3)CC2)C1 (stereo not given)	-10	-21	-4	0	-2	13
CCSc1n[nH]c2nc3c(c(=O)n12)C1(CCCC1)Cc1ccccc1-3	4	-4	-4	-2	65*	12
CC(C)(C)CN1CCC(Oc2cccc(C(=O)NCCCOc3cccnc3)c2)CC1	-1	105*	-6	1	3	27
COC(=O)C1CCN(C(=O)[C@H](C)NC(=O)C2CC(=O)N(c3ccc(F)cc3)C2)CC1 (stereo not given in full)	-13	-4	-3	1	0	7
Cc1cc(N/N=C/c2ccc(O)c(C)c2O)nc(-c2ccccc2O)n1	113*	16	·	·	58*	·
COc1cccc(C2CC(=O)Nc3cc4c(cc32)CCC4)c1 (stereo not given)	14	26	1	-1	-1	46
Cc1cc2ncn(S(=O)(=O)c3ccc(S(=O)(=O)N4CCOCC4)cc3)c2cc1C	-4	-4	4	-2	-6	-9
COCCCn1c(SCc2ccccc2)nc2cc(OC)c(OC)cc2c1=N	68	3	1	0	8	19
Cc1occc1C(=O)N(Cc1nc(-c2ccccc2)no1)C(C)C	-1	1	-2	-2	0	-4
Cc1cccc(NC(=O)CN2C(=O)S/C(=C\c3ccc(-c4cccc(C(=O)O)c4C)o3)C2=O)c1	-8	3	2	8	?	9
CCCCCCC(=O)Nc1ccc(Br)cn1	19	4	3	4	5	-26
Nc1nnc(SCC(=O)OCC(=O)NC2CCCCC2)s1	92*	4	-1	2	2	-10
COc1ccc(NC(=S)NNc2ccc([N+](=O)[O-])cc2S(=O)(=O)Nc2ccc(C)cc2C)cc1	12	13	-1	-1	65*	8
CCC[C@@H]1C[C@@H](C(=O)NC(C(C)Cl)[C@H]2O[C@H](SC)[C@H](O)[C@@H](O)[C@H]2O)N(C)C1 (stereo not given in full)	-17	1	-7	1	106*	-6
O=C(NCCc1ccco1)C(=O)NCC1OCCCN1S(=O)(=O)c1ccc(F)cc1 (stereo not given)	1	2	-3	-1	-6	0
CC(=O)Nc1ccc(NC(=O)c2nc(S(=O)(=O)Cc3ccccc3)ncc2Cl)cc1	1	-24	-10	-10	12	46
COc1ccc(CNC(=O)C2CCN(S(=O)(=O)c3cccc4nonc34)CC2)cc1	-15	-5	-5	4	-2	1
CCCCNc1c(-c2ccc(OC)c(SC3CCCCC3)c2)nc2cnccn12	2	21	3	2	104*	35
Cc1c(Cc2ccccc2)sc(/N=C/c2c(O)ccc3ccccc23)c1C(N)=O	98*	-3	-6	0	35	34
Cc1ccc(C)c(CN2C(=O)c3ccccc3S(=O)(=O)c3ccc(C(=O)N4CCN(C)CC4)cc32)c1	-10	4	0	-1	7	15
O=C(CCS(=O)(=O)c1ccc(Cl)cc1)NC1CCCC1	-7	-3	0	1	·	-15
O=C(N/N=C/c1c[nH]c2ccc(Br)cc12)c1ccc2c(c1)OCO2	·	·	-1	2	5	20
O=C(Nc1ccc(Cl)cc1)N1CCN(c2ccc3nnc(-c4ccc(F)cc4)n3n2)CC1	46	8	5	6	63*	27
SMILES	CSC inhib	Beta apoptosis	UPR XBP1 act	CHOP UPR activ	SKKanGAS inh	Mdm2 MdmX PPI
Cc1nn(-c2ccccc2)c(Cl)c1/C=N/NC(=O)c1ccccc1NS(=O)(=O)c1cccs1	37	14	3	-1	26	-5
Cc1cc2c(NCCc3ccccc3)ncnc2s1	17	108*	-1	6	0	-12
O=C(O)c1cccc(-c2ccc(/C=C3/SC(=Nc4ccccc4)N(Cc4cccnc4)C3=O)o2)c1	10	-11	-6	4	53*	-21
COC(=O)c1ccc(N2CCC(c3cc(-c4ccc(OC)cc4)n[nH]3)CC2)c([N+](=O)[O-])c1	7	4	8	5	90*	7
O=C(NNC(=O)c1ccc(Br)s1)c1ccc(F)c(S(=O)(=O)N2CCOCC2)c1	·	6	-2	-1	·	13
Clc1ccc2nnnc(-c3ccccc3)c2c1	99*	99*	·	·	-1	·
CCCc1ccc(O)c(N=Cc2cc(Br)cc(OCC)c2O)c1	91*	-7	-2	0	11	39
CCOC(=O)C1CCN(C(=O)C(CCSC)NC(=O)c2ccccc2OC)CC1 (stereo not given)	-12	-4	-1	-1	·	-6
Cc1oc(/N=C/c2ccccc2)c(C#N)c1C	99*	165*	3	4	2	11
CC(C)(C)c1ccc(S(=O)(=O)/N=C2\C=C(NS(=O)(=O)c3ccccc3)C(=O)c3ccccc32)cc1	-23	-2	-1	1	94*	34
Oc1ccc(Cl)cc1-c1cc(-c2ccccc2)n[nH]1	50	11	6	1	55*	33
CC1CCC(NS(=O)(=O)c2ccc(Cl)nc2)CC1 (stereo not given)	-1	1	-2	1	1	-7
CO/N=C(/C(=O)N[C@@H]1C(=O)N2C(C(=O)O)=CCS[C@H]12)c1cnc(N)s1	-13	2	·	·	99*	·
Cc1nn(-c2nc3ccccc3[nH]2)c(N)c1-c1ccc(Cl)cc1	33	23	10	6	68*	-17
COC(=O)c1ccc2nc(C)cc(Nc3ccc(N(C)C)cc3)c2c1	14	14	0	-2	-3	5
CCC(=O)NCCCCCCNC(=O)CC	-8	-3	-3	-1	4	11
CC1CCN(CC(=O)Nc2ccc(C(=O)N3CCCCC3)cc2)CC1	5	-7	-4	2	-3	-23
CCCCCCc1nc2ccccc2c(=O)n1NC(=O)c1c(O)c2c(n(CC(C)C)c1=O)CCCC2	9	2	-2	8	57*	46
O=Cc1cc(N=Nc2ccccc2Cl)ccc1O	-4	-6	3	4	78*	0
O=C1C(=O)N(c2ccccn2)C(c2ccc(Br)cc2)/C1=C(/O)c1ccc(Br)cc1 (stereo not given)	13	3	-2	0	69*	-14
